Source: ChEMBL document CHEMBL5661970 (Cancer Res, 2006)
Calls of active or inactive are those of the source. The rule behind the calls is not given here.

Assays:
SK-HEP1 = experiment: Antitumor activity against human SK-HEP1 cells xenografted in gamma-irradiation induced RH-rnu/rnu athymic rat assessed as tumor growth inhibition at 0.2 mg/kg, po administered once daily for 2 weeks and measured on day 14 relative to control; format: functional; conditions: SK-HEP1, light or radiation study, 336 h, read-out: TGI
PC-3 [1] = experiment: Antitumor activity against human PC-3 cells xenografted in gamma-irradiation induced RH-rnu/rnu athymic rat assessed as tumor growth inhibition at 0.2 mg/kg, po administered once daily for 2 weeks and measured on day 14 relative to control; format: functional; conditions: PC-3, light or radiation study, 336 h, read-out: TGI
CAKI-1 = experiment: Antitumor activity against human CAKI-1 cells xenografted in gamma-irradiation induced RH-rnu/rnu athymic rat assessed as tumor growth inhibition at 1.0 mg/kg, po administered once daily for 2 weeks and measured on day 14 relative to control; format: functional; conditions: CAKI-1, light or radiation study, 336 h, read-out: TGI
Procedure, shortened: (§1)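 Rats were γ-irradiated with 7 Gy whole body, and 24 h later received s.c. tumor cells. Fragments (20-30 mg) from ~1,500 mm3 tumors were then implanted s.c. into irradiated athymic rats. Oral dosing at 0.2 or 1 mg/kg or vehicle ran once daily for 2 weeks from day 0. Tumors were measured with calipers twice weekly (length×width²×0.5). TGI% was taken versus vehicle on day 14 (BxPC-3: day 13), with an unpaired t test on RTV.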

[2] = Cmax in F344/N JcL-rnu athymic rat at 1 mg/kg, po measured upto 72 hrs by HPLC-MS/MS analysis; format: ADME, organism-based; conditions: in vivo
Procedure, shortened: (§2)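 Female F344/N JcL-rnu rats, four per group, single p.o. dose suspended in 0.5% methyl cellulose. Tail-vein blood sampled at set times to 72 h. Serum spiked with internal standard, deproteinated with acetonitrile, analysed by HPLC-MS/MS. Parameters derived by noncompartmental analysis.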

DU-145 = experiment: Antitumor activity against human DU-145 cells xenografted in gamma-irradiation induced RH-rnu/rnu athymic rat assessed as tumor growth inhibition at 1.0 mg/kg, po administered once daily for 2 weeks and measured on day 14 relative to control; format: functional; conditions: DU-145, light or radiation study, 336 h, read-out: TGI; procedure, shortened: as §1
[3] = Tmax in F344/N JcL-rnu athymic rat at 0.04 mg/kg, po measured upto 72 hrs by HPLC-MS/MS analysis; format: ADME, organism-based; conditions: in vivo; procedure, shortened: as §2
[4] = molecular target: Mitogen-activated protein kinase 3 (Homo sapiens, UniProt P27361); experiment: Inhibition of ERK1 phosphorylation in EGF-stimulated serum-starved human HUVEC cells by immunoblotting analysis; format: cell-based
Calu-6 [5] = experiment: Antitumor activity against human Calu-6 cells xenografted in RH-rnu/rnu athymic rat assessed as tumor growth inhibition at 0.2 mg/kg, po administered once daily for 6 to 21 days by DCE-MRI analysis; format: functional, organism-based; conditions: time 6-21 day
Procedure, shortened: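 Calu-6 tumor-bearing athymic rats were randomized at 274-287 mm3 and dosed orally at 0.2 or 1.0 mg/kg or vehicle once daily on days 0-13. Tumor growth was followed by T2-weighted MRI at 1.5 T through day 21.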

A549 [6] = experiment: Antitumor activity against human A549 cells xenografted in F344/N Jcl-rnu athymic rat assessed as tumor regression at 1.0 mg/kg, po relative to control
[7] = molecular target: Receptor tyrosine-protein kinase erbB-4 (Homo sapiens, UniProt Q15303); experiment: Inhibition of ErbB4 (unknown origin) in presence of ATP
Ephrin type-B receptor 2 = Ephrin type-B receptor 2 (Homo sapiens, UniProt P29323); experiment: Inhibition of EphB2 (unknown origin) in presence of ATP
Procedure, shortened: (§3)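 Cell-free kinase assay using recombinant tyrosine kinases with 1 μmol/L ATP, run in quadruplicate. IC50 values determined.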

Calu-6 [8] = experiment: Antitumor activity against human Calu-6 cells xenografted in RH-rnu/rnu athymic rat assessed as decrease in capillary permeability in tumor at 1.0 mg/kg, po measured on day 13 by DCE-MRI analysis relative to control; format: functional; design: scale not given: the % may be the effect or the level left
NCI-H460 [9] = experiment: Antitumor activity against human NCI-H460 cells xenografted in gamma-irradiation induced RH-rnu/rnu athymic rat assessed as tumor growth inhibition at 1.0 mg/kg, po administered once daily for 2 weeks and measured on day 14 relative to control; format: functional; conditions: NCI-H460, light or radiation study, 336 h, read-out: TGI; procedure, shortened: as §1
[10] = Apparent oral clearance in F344/N JcL-rnu athymic rat at 1 mg/kg, po measured upto 72 hrs by HPLC-MS/MS analysis; format: ADME, organism-based; conditions: in vivo; procedure, shortened: as §2
HUVEC = experiment: Antiproliferative activity against bFGF-induced human HUVEC cells assessed as cell viability incubated for 72 hrs by WST-1 assay
[11] = Cmax in F344/N JcL-rnu athymic rat at 0.2 mg/kg, po measured upto 72 hrs by HPLC-MS/MS analysis; format: ADME, organism-based; conditions: in vivo; procedure, shortened: as §2
A549 [12] = experiment: Antitumor activity against human A549 cells xenografted in F344/N Jcl-rnu athymic rat assessed as reduction in number of CD31-positive cells in viable regions of tumor at 0.2 mg/kg, po administered once daily for 7 days by immunofluorescence staining analysis relative to control; conditions: time 7 day
LoVo = experiment: Antitumor activity against human LoVo cells xenografted in gamma-irradiation induced RH-rnu/rnu athymic rat assessed as relative tumor volume at 1 mg/kg, po administered once daily for 2 weeks and measured on day 21; format: functional
Procedure, shortened: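 Tumor fragments were grown in γ-irradiated (7 Gy) athymic rats, followed by once-daily oral dosing at 1 mg/kg for 2 weeks. Tumor volume was measured with calipers as length×width²×0.5. Relative tumor volume was calculated as volume on day x divided by volume on day 0.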

ZR-75-1 = experiment: Antitumor activity against human ZR-75-1 cells xenografted in gamma-irradiation induced RH-rnu/rnu athymic rat assessed as tumor growth inhibition at 1.0 mg/kg, po administered once daily for 2 weeks and measured on day 14 relative to control; format: functional; conditions: ZR-75-1, light or radiation study, 336 h, read-out: TGI
[13] = Half life in F344/N JcL-rnu athymic rat at 5 mg/kg, po measured upto 72 hrs by HPLC-MS/MS analysis; format: ADME, organism-based; conditions: in vivo; procedure, shortened: as §2
NCI-H460 [14] = experiment: Antitumor activity against human NCI-H460 cells xenografted in gamma-irradiation induced RH-rnu/rnu athymic rat assessed as tumor growth inhibition at 0.2 mg/kg, po administered once daily for 2 weeks and measured on day 14 relative to control; format: functional; conditions: NCI-H460, light or radiation study, 336 h, read-out: TGI; procedure, shortened: as §1
Insulin receptor = Insulin receptor (Homo sapiens, UniProt P06213); experiment: Inhibition of insulin-R (unknown origin) in presence of ATP; procedure, shortened: as §3
[15] = molecular target: Fibroblast growth factor receptor 4 (Homo sapiens, UniProt P22455); experiment: Inhibition of FGFR-4 (unknown origin) in presence of ATP
PC-3 [16] = experiment: Antitumor activity against human PC-3 cells xenografted in gamma-irradiation induced RH-rnu/rnu athymic rat assessed as tumor growth inhibition at 1.0 mg/kg, po administered once daily for 2 weeks and measured on day 14 relative to control; format: functional; conditions: PC-3, light or radiation study, 336 h, read-out: TGI
[17] = AUC (0-infinity) in F344/N JcL-rnu athymic rat at 1 mg/kg, po measured upto 72 hrs by HPLC-MS/MS analysis; format: ADME, organism-based; conditions: in vivo
Procedure, shortened: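 Female athymic rats, four per group, given a single oral dose suspended in 0.5% methyl cellulose in water. Tail-vein blood was drawn at set times up to 72 h. Serum was spiked with internal standard, deproteinated with acetonitrile and analysed by HPLC-MS/MS. AUCinf came from noncompartmental analysis.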

Chain of Ephrin type-B receptor 2 (P29323 whole entry): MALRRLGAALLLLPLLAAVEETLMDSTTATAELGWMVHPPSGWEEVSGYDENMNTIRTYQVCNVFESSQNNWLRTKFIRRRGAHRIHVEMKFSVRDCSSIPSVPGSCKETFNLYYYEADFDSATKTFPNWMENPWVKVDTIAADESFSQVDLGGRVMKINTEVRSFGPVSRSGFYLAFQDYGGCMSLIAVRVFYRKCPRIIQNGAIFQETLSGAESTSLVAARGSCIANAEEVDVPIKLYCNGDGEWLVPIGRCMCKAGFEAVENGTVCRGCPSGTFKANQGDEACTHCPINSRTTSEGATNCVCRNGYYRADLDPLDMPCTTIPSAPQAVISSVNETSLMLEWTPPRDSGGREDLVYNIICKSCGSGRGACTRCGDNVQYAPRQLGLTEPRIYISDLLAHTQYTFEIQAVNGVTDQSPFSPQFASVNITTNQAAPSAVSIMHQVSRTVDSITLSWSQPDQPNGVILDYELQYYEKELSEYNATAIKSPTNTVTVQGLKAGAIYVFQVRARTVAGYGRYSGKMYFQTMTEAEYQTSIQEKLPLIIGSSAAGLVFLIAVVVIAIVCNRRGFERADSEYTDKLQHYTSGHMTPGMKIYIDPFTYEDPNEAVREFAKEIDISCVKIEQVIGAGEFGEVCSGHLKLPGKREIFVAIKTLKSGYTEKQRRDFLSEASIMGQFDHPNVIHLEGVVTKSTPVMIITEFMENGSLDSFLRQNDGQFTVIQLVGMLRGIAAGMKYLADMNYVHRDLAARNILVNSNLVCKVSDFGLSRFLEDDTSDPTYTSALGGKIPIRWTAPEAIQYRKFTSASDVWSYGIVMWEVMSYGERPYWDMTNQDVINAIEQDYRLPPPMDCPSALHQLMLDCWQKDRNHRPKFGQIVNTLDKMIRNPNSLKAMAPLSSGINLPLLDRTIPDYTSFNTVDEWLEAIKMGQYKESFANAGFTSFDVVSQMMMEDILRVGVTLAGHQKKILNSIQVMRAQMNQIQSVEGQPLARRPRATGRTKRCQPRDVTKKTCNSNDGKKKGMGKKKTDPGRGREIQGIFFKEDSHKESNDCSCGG
Chain of Insulin receptor (P06213 28-758 limits assumed): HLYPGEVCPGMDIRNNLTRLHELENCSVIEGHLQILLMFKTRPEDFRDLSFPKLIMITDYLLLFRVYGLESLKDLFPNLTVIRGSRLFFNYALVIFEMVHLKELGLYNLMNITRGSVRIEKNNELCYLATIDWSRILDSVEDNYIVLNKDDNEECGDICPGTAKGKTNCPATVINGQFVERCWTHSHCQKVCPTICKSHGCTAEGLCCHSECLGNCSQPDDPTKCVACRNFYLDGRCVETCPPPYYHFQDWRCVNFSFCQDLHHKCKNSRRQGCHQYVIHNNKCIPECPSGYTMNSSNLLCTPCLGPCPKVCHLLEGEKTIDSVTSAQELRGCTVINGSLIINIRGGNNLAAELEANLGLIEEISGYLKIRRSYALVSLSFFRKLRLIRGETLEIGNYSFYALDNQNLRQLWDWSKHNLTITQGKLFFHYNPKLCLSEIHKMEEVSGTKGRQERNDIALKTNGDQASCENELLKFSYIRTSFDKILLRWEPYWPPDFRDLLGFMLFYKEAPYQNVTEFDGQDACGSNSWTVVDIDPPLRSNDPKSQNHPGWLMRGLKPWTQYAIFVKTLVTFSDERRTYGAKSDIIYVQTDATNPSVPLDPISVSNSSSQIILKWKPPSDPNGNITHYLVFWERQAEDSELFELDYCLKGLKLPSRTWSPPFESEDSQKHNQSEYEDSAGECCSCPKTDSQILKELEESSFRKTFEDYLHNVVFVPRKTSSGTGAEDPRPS
Chain of Insulin receptor (P06213 763-1382 limits assumed): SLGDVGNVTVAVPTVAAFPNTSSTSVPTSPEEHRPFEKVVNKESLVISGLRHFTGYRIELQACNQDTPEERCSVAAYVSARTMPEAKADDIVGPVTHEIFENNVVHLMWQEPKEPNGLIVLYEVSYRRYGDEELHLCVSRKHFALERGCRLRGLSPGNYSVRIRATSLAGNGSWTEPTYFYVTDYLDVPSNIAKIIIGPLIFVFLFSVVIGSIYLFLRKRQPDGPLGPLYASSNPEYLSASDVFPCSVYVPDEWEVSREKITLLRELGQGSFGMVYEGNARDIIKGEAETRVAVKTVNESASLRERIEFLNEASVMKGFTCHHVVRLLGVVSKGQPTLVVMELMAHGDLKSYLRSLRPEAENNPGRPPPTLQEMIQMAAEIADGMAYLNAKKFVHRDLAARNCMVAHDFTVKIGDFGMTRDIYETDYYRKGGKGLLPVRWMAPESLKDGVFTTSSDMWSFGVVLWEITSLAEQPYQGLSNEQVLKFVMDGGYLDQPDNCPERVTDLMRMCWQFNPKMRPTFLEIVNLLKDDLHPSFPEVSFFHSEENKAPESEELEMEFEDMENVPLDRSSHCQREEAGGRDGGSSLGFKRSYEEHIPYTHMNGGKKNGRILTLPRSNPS
Chain of Mitogen-activated protein kinase 3 (P27361 whole entry): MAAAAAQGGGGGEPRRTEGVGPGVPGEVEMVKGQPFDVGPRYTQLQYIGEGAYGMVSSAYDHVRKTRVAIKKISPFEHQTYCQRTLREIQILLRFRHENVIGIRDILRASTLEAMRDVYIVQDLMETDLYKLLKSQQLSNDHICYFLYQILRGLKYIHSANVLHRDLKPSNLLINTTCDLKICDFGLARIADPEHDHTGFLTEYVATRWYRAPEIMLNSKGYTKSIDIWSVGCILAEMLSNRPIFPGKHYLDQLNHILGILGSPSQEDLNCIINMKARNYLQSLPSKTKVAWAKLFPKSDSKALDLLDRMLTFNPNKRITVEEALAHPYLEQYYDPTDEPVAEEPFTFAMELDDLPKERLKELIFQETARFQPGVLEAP
Chain of Receptor tyrosine-protein kinase erbB-4 (Q15303 whole entry): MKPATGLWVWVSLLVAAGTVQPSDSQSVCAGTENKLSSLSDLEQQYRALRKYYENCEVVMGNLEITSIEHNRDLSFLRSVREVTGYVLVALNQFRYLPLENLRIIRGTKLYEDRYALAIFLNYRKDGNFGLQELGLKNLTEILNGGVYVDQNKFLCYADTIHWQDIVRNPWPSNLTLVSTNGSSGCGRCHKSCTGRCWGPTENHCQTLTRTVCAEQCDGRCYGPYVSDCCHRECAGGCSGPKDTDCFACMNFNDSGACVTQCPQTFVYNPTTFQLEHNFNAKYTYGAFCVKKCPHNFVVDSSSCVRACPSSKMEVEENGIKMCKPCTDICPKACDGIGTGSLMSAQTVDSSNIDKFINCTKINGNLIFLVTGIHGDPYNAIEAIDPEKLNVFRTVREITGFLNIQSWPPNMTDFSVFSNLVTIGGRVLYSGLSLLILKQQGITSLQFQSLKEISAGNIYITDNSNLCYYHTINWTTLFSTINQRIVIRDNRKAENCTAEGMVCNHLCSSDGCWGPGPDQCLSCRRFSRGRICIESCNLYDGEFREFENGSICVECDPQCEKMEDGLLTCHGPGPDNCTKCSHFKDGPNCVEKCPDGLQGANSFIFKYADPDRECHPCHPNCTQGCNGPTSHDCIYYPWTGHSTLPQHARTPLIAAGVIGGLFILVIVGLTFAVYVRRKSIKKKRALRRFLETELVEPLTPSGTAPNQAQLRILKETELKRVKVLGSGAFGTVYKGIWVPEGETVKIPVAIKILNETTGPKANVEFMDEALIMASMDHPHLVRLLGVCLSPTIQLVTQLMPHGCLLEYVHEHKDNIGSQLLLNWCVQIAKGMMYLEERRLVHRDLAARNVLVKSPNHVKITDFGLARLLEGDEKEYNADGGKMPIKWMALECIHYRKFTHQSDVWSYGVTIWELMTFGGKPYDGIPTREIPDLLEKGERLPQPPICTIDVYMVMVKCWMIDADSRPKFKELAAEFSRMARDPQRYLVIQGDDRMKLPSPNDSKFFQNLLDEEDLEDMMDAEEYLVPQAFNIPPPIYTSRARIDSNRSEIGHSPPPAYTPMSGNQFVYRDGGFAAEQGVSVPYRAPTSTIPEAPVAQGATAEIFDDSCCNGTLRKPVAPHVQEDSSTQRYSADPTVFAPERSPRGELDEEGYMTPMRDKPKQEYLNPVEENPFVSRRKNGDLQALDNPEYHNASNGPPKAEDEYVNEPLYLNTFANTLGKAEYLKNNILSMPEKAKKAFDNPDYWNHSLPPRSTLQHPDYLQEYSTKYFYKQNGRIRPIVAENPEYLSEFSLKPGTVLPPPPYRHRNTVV
Chain of Fibroblast growth factor receptor 4 (P22455 whole entry): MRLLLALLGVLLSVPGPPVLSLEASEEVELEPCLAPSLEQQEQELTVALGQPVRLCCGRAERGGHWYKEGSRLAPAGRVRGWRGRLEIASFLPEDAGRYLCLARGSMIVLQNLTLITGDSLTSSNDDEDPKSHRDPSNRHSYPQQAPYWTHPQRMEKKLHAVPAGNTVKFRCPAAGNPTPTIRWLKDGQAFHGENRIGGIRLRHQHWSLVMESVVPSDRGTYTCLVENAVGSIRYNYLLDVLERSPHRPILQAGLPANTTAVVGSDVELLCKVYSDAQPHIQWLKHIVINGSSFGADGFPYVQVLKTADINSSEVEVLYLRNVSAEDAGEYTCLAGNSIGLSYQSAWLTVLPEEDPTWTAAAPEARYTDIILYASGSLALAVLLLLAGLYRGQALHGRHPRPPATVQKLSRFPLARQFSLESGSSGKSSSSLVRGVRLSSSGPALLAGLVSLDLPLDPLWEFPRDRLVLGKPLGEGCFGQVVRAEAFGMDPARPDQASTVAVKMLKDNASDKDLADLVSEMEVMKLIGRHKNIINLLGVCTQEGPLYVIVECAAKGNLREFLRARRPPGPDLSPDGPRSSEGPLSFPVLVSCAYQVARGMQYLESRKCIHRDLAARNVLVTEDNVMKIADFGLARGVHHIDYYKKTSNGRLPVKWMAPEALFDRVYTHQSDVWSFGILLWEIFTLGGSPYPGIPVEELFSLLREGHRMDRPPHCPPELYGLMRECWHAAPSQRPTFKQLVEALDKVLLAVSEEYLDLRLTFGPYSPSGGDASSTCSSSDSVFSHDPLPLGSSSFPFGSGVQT

COc1cc2nccc(Oc3ccc(NC(=O)Nc4cc(C)on4)c(Cl)c3)c2cc1OC [TIVOZANIB]
inhibition in vivo at 0.2 mg/kg (SK-HEP1): 59.4%
inhibition in vivo at 0.2 mg/kg (PC-3 [1]): 73.6%
inhibition in vivo at 1 mg/kg (CAKI-1): > 100%
Cmax [2]: 484 ng/mL
inhibition in vivo at 1 mg/kg (DU-145): > 100%
Tmax [3]: 3.63 h
inhibition [4]: inactive
Activity (Calu-6 [5]): Active
tumor regression % at 1 mg/kg (A549 [6]): 33%
IC50 [7]: > 1000 nM
IC50 (Ephrin type-B receptor 2): 24 nM
Activity (Calu-6 [8]): 61%
inhibition in vivo at 1 mg/kg (NCI-H460 [9]): 85.9%
CL/F [10]: 2.2 mL/min/kg
IC50 (HUVEC): > 300 nM
Cmax [11]: 108 ng/mL
Activity (A549 [12]): 20.7%
Activity (LoVo): 0.85
inhibition in vivo at 1 mg/kg (ZR-75-1): 94.3%
half-life [13]: 7.94 h
inhibition in vivo at 0.2 mg/kg (NCI-H460 [14]): 68.8%
IC50 (Insulin receptor): > 1000 nM
IC50 [15]: > 1000 nM
inhibition in vivo at 1 mg/kg (PC-3 [16]): 95.9%
AUC(0-inf) [17]: 7640 ng·h/mL
